As a reminder, the Kd is the free concentration of one partner at which half of the binding sites on the other are occupied at equilibrium, for simple one-to-one binding.

The text below walks through data of paper PMC3321094 (Nature, 2012).

In assay [1] the target is T1, Histone H4K20me2 peptide 14-25 (Homo sapiens, UniProt P62805).
T1 chain: GGAKRHRK(Me2)VLRD
Kind of assay: ITC.

Assay [2] deals with T2, Histone H4K20me3 peptide 14-25 (Homo sapiens, UniProt P62805).
T2 chain: GGAKRHRK(Me3)VLRD
The experiment in a line: ITC. A general note: Isothermal titration calorimetry measures the heat released or taken up as one component is titrated into another.

Assay [3] relates to ORC components (ORC2, ORC3 and ORC5). The experiment in a line: Affinity purification of FLAG-ORC1 complexes from U2OS cells. Type of assay: cell-based, human. The note with it: vs wild-type ORC1, Western blot.
Assay [4] shares this test system. The experiment in a line: Affinity purification of FLAG-ORC1 complexes from HT1080 cells. Type of assay: cell-based, human. Conditions: vs wild-type ORC1, Western blot. Background: In western blotting, separated proteins are transferred to a membrane and probed.
Assay [5] relates to WI38 cells. Kind of assay: Cell-cycle profile of WI38 cells by flow cytometry. The format is cell-based, human. The note with it: WI38 primary fibroblast, relative to wild-type hORC1. Summed up: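 WI38 cells transiently expressing GFP plus wild-type ORC1 or an H4K20me2-binding-pocket point mutant (Y64A or W88A). Cell-cycle profile determined by flow cytometry, gating on GFP-positive cells so that only transfected cells are scored. Percentage of cells in each cell-cycle phase and the S/G1 ratio are calculated per transfection. Two experiments, s.d. reported.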
In general terms: In flow cytometry, cells or beads pass a laser one at a time.

For assay [6], the system named is chromatin. Kind of assay: Small-scale biochemical fractionation: ORC chromatin association. Type of assay: cell-based, human. The note with it: cells stably expressing ORC1 protein, in comparison to hORC1; Western blot.

Where no end group is shown, it is not given here.

B1: ORC1 BAH domain (mORC1BAH) 9-170 (protein)
chain: KTRQTFSWVGRPLPNRKQFQQMYREICMKINDGSEIHIKVGQFVLIQGEDNKKPYVAKLIELFQNGAEVPPKKCARVQWFVRFLEIPVSKRHLLGRSPPAQEIFWYDCSDWDNKINVETIIGPVQVVALAPEEVIPVDQKSEETLFVKLSWNKKDFAPLPPE
In assay [1], B1 gave a Kd of 9.6 µM.

B2: ORC1 BAH domain (hORC1BAH) 1-185 (protein)
chain: MAHYPTRLKTRKTYSWVGRPLLDRKLHYQTYREMCVKTEGCSTEIHIQIGQFVLIEGDDDENPYVAKLLELFEDDSDPPPKKRARVQWFVRFCEVPACKRHLLGRKPGAQEIFWYDYPACDSNINAETIIGLVRVIPLAPKDVVPTNLKNEKTLFVKLSWNEKKFRPLSSELFAELNKPQESAAK
B2 showed a Kd in assay [2] of 40 µM.

B3: hORC1Y64A: H4K20me2-binding pocket mutant Y64A of human ORC1 (protein, UniProt Q13415 1-861, looked up, variant Y64A)
Origin recognition complex …: MAHYPTRLKTRKTYSWVGRPLLDRKLHYQTYREMCVKTEGCSTEIHIQIGQFVLIEGDDDENPAVAKLLELFEDDSDPPPKKRARVQWFVRFCEVPACKRHLLGRKPGAQEIFWYDYPACDSNINAETIIGLVRVIPLAPKDVVPTNLKNEKTLFVKLSWNEKKFRPLSSELFAELNKPQESAAKCQKPVRAKSKSAESPSWTPAEHVAKRIESRHSASKSRQTPTHPLTPRARKRLELGNLGNPQMSQQTSCASLDSPGRIKRKVAFSEITSPSKRSQPDKLQTLSPALKAPEKTRETGLSYTEDDKKASPEHRIILRTRIAASKTIDIREERTLTPISGGQRSSVVPSVILKPENIKKRDAKEAKAQNEATSTPHRIRRKSSVLTMNRIRQQLRFLGNSKSDQEEKEILPAAEISDSSSDEEEASTPPLPRRAPRTVSRNLRSSLKSSLHTLTKVPKKSLKPRTPRCAAPQIRSRSLAAQEPASVLEEARLRLHVSAVPESLPCREQEFQDIYNFVESKLLDHTGGCMYISGVPGTGKTATVHEVIRCLQQAAQANDVPPFQYIEVNGMKLTEPHQVYVQILQKLTGQKATANHAAELLAKQFCTRGSPQETTVLLVDELDLLWTHKQDIMYNLFDWPTHKEARLVVLAIANTMDLPERIMMNRVSSRLGLTRMCFQPYTYSQLQQILRSRLKHLKAFEDDAIQLVARKVAALSGDARRCLDICRRATEICEFSQQKPDSPGLVTIAHSMEAVDEMFSSSYITAIKNSSVLEQSFLRAILAEFRRSGLEEATFQQIYSQHVALCRMEGLPYPTMSETMAVCSHLGSCRLLLVEPSRNDLLLRVRLNVSQDDVLYALKDE
In the case of B3, the “efficiency of affinity purification of ORC2, ORC3 and ORC5” value (shortened to “efficiency”) in assay [3] is on record as “equal to that observed with the wild-type protein”. In addition, in assay [4], the “efficiency” value was “equal to that observed with the wild-type protein”. Moreover, in assay [5], the S phase population result is listed as “decreased S phase population” and the “S/G1 ratio (in words)” value is reported as “lower S/G1 ratio”. For the same molecule, the “ORC1 enrichment at chromatin” value in assay [6] was “considerably reduced”.

B4: hORC1W88A: H4K20me2-binding pocket mutant W88A of human ORC1 (protein, UniProt Q13415 1-861, looked up, variant W88A)
Origin recognition complex …: MAHYPTRLKTRKTYSWVGRPLLDRKLHYQTYREMCVKTEGCSTEIHIQIGQFVLIEGDDDENPYVAKLLELFEDDSDPPPKKRARVQAFVRFCEVPACKRHLLGRKPGAQEIFWYDYPACDSNINAETIIGLVRVIPLAPKDVVPTNLKNEKTLFVKLSWNEKKFRPLSSELFAELNKPQESAAKCQKPVRAKSKSAESPSWTPAEHVAKRIESRHSASKSRQTPTHPLTPRARKRLELGNLGNPQMSQQTSCASLDSPGRIKRKVAFSEITSPSKRSQPDKLQTLSPALKAPEKTRETGLSYTEDDKKASPEHRIILRTRIAASKTIDIREERTLTPISGGQRSSVVPSVILKPENIKKRDAKEAKAQNEATSTPHRIRRKSSVLTMNRIRQQLRFLGNSKSDQEEKEILPAAEISDSSSDEEEASTPPLPRRAPRTVSRNLRSSLKSSLHTLTKVPKKSLKPRTPRCAAPQIRSRSLAAQEPASVLEEARLRLHVSAVPESLPCREQEFQDIYNFVESKLLDHTGGCMYISGVPGTGKTATVHEVIRCLQQAAQANDVPPFQYIEVNGMKLTEPHQVYVQILQKLTGQKATANHAAELLAKQFCTRGSPQETTVLLVDELDLLWTHKQDIMYNLFDWPTHKEARLVVLAIANTMDLPERIMMNRVSSRLGLTRMCFQPYTYSQLQQILRSRLKHLKAFEDDAIQLVARKVAALSGDARRCLDICRRATEICEFSQQKPDSPGLVTIAHSMEAVDEMFSSSYITAIKNSSVLEQSFLRAILAEFRRSGLEEATFQQIYSQHVALCRMEGLPYPTMSETMAVCSHLGSCRLLLVEPSRNDLLLRVRLNVSQDDVLYALKDE
For the molecule B4, in assay [3], the “efficiency” value is on record as “equal to that observed with the wild-type protein”. In addition, the “efficiency” value in assay [4] is listed as “equal to that observed with the wild-type protein”. For the same molecule, in assay [5], the S phase population result was “decreased S phase population” and the “S/G1 ratio (in words)” value is listed as “lower S/G1 ratio”. In assay [6], the “ORC1 enrichment at chromatin” value was “considerably reduced”.
